These results are taken from BindingDB's records for doi:10.1016/j.bmc.2011.02.028 (Kinki University, 2011).

Each structure is given as a SMILES string. pIC50: −log10 of the molar value. Counter-ions that a name gives are not always drawn. Some results are limits rather than exact numbers.

This assay in a line: Inhibition of rat small intestinal maltase after 30 mins. In a few lines:
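Enzyme source was rat small-intestinal brush-border membrane vesicles suspended in 0.1 M maleate buffer, pH 6.0. Substrate solutions were maltose 74 mM (maltase), sucrose 74 mM (sucrase) and isomaltose 7.4 mM (isomaltase). Glucose was measured by glucose oxidase. IC50 was read graphically from % inhibition versus log concentration.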
In the case of `O=S(=O)([O-])O[C@H]([C@@H](O)[C@H](O)[C@H](O)CO)[C@H](O)C[S+]1C[C@@H](O)[C@H](O)[C@H]1CO` (stereo partly drawn) [1,4-dideoxy-1,4-{(S)-[(2S,3R,4S,5R,6R)-2,4,5,6,7-pentahydroxy-3-(sulfooxy)heptyl]episulfoniumylidene}-D-arabinitol inner salt], the pIC50 – broadly, the negative decadic logarithm of the IC50, by convention in mol/L – was below 3.63.

Consider `O=S(=O)([O-])O[C@H]([C@@H](O)[C@H](O)[C@@H](O)CO)[C@H](O)C[S+]1C[C@@H](O)[C@H](O)[C@H]1CO` (stereo partly drawn) [1,4-dideoxy-1,4-{(S)-[(2S,3R,4S,5R,6S)-2,4,5,6,7-pentahydroxy-3-(sulfooxy)heptyl]episulfoniumylidene}-D-arabinitol inner salt], for which the pIC50 is below 3.63. The molecule `O=S(=O)([O-])O[C@H]([C@@H](O)[C@@H](O)[C@H](O)CO)[C@H](O)C[S+]1C[C@@H](O)[C@H](O)[C@H]1CO` (stereo partly drawn) [1,4-dideoxy-1,4-{(S)-[(2S,3R,4S,5S,6R)-2,4,5,6,7-pentahydroxy-3-(sulfooxy)heptyl]-episulfoniumylidene}-D-arabinitol inner salt] gave a pIC50 below 3.63.

Molecule `O=S(=O)([O-])O[C@H]([C@@H](O)[C@@H](O)[C@@H](O)CO)[C@H](O)C[S+]1C[C@@H](O)[C@H](O)[C@H]1CO` (stereo partly drawn) [1,4-dideoxy-1,4-{(S)-[(2S,3R,4S,5S,6S)-2,4,5,6,7-pentahydroxy-3-(sulfooxy)heptyl]episulfoniumylidene}-D-arabinitol inner salt] had a negative logarithm of the IC50 (pIC50) of 4.24. For `O=S(=O)([O-])OC[C@H](O)C[S@@+]1C[C@@H](O)[C@H](O)[C@H]1CO` [Salaprinol] the value was 5.49. For `O=S(=O)([O-])O[C@@H]([C@H](O)[C@@H](O)CO)[C@H](O)C[S@@+]1C[C@@H](O)[C@H](O)[C@H]1CO` [ponkoranol] the value was below 4.00.
